pIC50: −log10 of the molar value. Blank lines part the entries; values can stand above or below the molecule they belong to.
How the values were obtained:
[1] = target: Metabotropic glutamate receptor 3 (Rattus norvegicus) (UniProt P31422); assay: Antagonistic activity against Glutamate receptor in rat spinal cord at concentration of 50 uM.; type: functional, tissue-based
How it was run: (§1)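 Neonatal rat spinal cord, hemisected sagittally, superfused at 1 mL/min with oxygenated Krebs-Henseleit medium containing 0.5% urethane at room temperature. Agonists were given in 2-mL doses in the superfusate. Antagonist was superfused continuously for at least 15 min before agonist retesting. Read-out was ventral root depolarization (DC potential, ventral root vs cord body), measured as amplitude and area of response.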

[2] = target: Substance-P receptor (Cavia porcellus) (UniProt P30547); assay: In vitro inhibition of substance P (6-11) hexapeptide induced contractions of the guinea pig ileum at 5 uM.; type: tissue-based
How it was run: (§2)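 Agonist (SP or SP(6-11)-hexapeptide) dose-response curves on a 3-min cycle with 1-min contact, then washout. Dose ratio = agonist EC50 with antagonist / EC50 alone. At least two preparations per compound; ratios below 2 taken as insignificant.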

[3] = target: Substance-P receptor (Cavia porcellus) (UniProt P30547); assay: In vitro inhibition of substance P induced contractions of the guinea pig ileum at 10 uM.; type: tissue-based; how it was run: as §2
[4] = target: Substance-P receptor (Cavia porcellus) (UniProt P30547); assay: In vitro inhibition of substance P induced contractions of the guinea pig ileum at 5 uM.; type: tissue-based; how it was run: as §2
[5] = target: Substance-P receptor (Cavia porcellus) (UniProt P30547); assay: In vitro inhibition of substance P (6-11) hexapeptide induced contractions of the guinea pig ileum at 10 uM.; type: tissue-based; how it was run: as §2
[6] = target: Substance-P receptor (Rattus norvegicus) (UniProt P14600); assay: Antagonistic activity against Substance P receptor in rat spinal cord at concentration of 5 uM.
[7] = target: Substance-P receptor (Rattus norvegicus) (UniProt P14600); assay: Antagonistic activity against Substance P receptor in rat spinal cord at concentration of 50 uM.
[8] = target: Substance-P receptor (Rattus norvegicus) (UniProt P14600); assay: Antagonistic activity against Substance P(6-11) receptor in rat spinal cord at concentration of 5 uM.
[9] = target: Substance-P receptor (Rattus norvegicus) (UniProt P14600); assay: Antagonistic activity against Substance P(6-11) receptor in rat spinal cord at concentration of 50 uM.
[10] = target: Substance-P receptor (Rattus norvegicus, UniProt P14600); assay: Histamine releasing activity of Substance P from isolated rat peritoneal mast cells; type: functional
How it was run: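 Histamine release from isolated rat peritoneal mast cells, method of Fretwell et al. Dose-response curves were built over a range of concentrations, and EC50 values were calculated from the curves.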

[11] = target: Metabotropic glutamate receptor 3 (Rattus norvegicus) (UniProt P31422); assay: Antagonistic activity against Glutamate receptor in rat spinal cord at concentration of 10 uM.; type: functional, tissue-based; how it was run: as §1
[12] = target: Substance-P receptor (Rattus norvegicus) (UniProt P14600); assay: Antagonistic activity against Substance P receptor in rat spinal cord at concentration of 10 uM.
[13] = target: Substance-P receptor (Rattus norvegicus) (UniProt P14600); assay: Antagonistic activity against Substance P(6-11) receptor in rat spinal cord at concentration of 10 uM.
[14] = target: Metabotropic glutamate receptor 3 (Rattus norvegicus) (UniProt P31422); assay: Antagonistic activity against Glutamate receptor in rat spinal cord at concentration of 5 uM.; type: functional, tissue-based; how it was run: as §1

Sequence of Metabotropic glutamate receptor 3 (Rattus norvegicus) (P31422 23-879 limits assumed): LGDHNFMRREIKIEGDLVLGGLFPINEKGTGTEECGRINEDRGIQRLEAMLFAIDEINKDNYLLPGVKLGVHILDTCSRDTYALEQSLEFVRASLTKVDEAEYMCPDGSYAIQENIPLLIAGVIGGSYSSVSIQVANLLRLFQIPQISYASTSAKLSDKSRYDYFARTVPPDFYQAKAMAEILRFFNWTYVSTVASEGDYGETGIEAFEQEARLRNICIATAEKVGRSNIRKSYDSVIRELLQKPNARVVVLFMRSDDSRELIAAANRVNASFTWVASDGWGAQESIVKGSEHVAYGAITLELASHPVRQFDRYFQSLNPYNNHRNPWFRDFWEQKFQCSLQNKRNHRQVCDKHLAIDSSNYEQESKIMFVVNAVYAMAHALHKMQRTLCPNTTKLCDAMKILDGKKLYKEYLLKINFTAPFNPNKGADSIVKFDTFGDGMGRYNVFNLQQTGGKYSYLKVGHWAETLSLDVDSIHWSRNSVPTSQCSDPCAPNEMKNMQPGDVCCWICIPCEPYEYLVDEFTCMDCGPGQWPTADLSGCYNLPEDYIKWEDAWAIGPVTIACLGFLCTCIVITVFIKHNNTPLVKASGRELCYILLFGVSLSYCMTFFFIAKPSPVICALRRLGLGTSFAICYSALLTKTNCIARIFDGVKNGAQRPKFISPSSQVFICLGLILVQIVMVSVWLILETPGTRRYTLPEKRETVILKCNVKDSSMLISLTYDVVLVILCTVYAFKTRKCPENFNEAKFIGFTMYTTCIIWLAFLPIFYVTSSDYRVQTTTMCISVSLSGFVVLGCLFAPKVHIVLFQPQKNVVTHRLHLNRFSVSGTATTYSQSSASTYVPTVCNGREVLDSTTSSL
Sequence of Substance-P receptor (Cavia porcellus) (P30547 whole entry): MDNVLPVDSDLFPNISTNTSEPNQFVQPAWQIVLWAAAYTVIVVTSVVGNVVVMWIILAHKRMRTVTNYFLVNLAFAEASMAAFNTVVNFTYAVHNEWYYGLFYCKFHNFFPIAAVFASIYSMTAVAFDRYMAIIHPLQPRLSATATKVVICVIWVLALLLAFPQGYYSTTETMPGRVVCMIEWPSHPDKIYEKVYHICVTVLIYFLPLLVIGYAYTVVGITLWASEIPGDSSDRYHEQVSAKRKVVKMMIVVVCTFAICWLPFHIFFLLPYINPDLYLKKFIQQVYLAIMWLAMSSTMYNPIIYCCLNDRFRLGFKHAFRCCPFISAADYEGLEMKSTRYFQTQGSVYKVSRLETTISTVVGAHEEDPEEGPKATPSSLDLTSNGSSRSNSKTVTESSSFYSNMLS
Sequence of Substance-P receptor (P14600 whole entry): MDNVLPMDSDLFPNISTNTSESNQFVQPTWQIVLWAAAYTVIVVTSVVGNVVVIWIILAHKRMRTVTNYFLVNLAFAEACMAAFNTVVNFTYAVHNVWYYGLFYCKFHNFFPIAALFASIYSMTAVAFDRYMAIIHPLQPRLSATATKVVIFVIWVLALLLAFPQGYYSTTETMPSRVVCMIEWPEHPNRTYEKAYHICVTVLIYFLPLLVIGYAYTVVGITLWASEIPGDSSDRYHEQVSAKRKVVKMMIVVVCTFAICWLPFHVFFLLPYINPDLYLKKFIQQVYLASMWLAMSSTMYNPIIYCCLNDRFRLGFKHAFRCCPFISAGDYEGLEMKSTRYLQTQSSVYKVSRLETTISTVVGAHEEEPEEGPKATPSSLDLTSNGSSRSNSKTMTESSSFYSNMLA
Sequence of Substance-P receptor (Rattus norvegicus) (P14600 whole entry, looked up): as the sequence (P14600 whole entry) above

Compound: COC(=O)[C@@H](CCSC)NC(=O)C(CC(C)C)NC(=O)[C@@H](Cc1c[nH]c2ccccc12)NC(=O)[C@H](Cc1c[nH]c2ccccc12)NC(=O)[C@@H](Cc1c[nH]c2ccccc12)NC(=O)[C@H](CCC(N)=O)NC(=O)[C@H](CCC(N)=O)NC(=O)[C@@H]1CCCN1C(=O)[C@H](CCCCNC(=O)OCc1ccccc1)NC(=O)[C@@H]1CCCN1C(=O)[C@H](CCCN=C(N)N)NC(=O)OCc1ccccc1 (stereo in doubt)
Activity [2]: 7.2 dose ratio | Activity [3]: 9.8 dose ratio | Activity [4]: 6.2 dose ratio | Activity [5]: 10.7 dose ratio

Compound: COC(=O)[C@H](CCSC)NC(=O)[C@H](CC(C)C)NC(=O)[C@@H](Cc1c[nH]c2ccccc12)NC(=O)[C@H](Cc1ccccc1)NC(=O)[C@@H](Cc1ccccc1)NC(=O)[C@H](CCCN=C(N)N)NC(=O)[C@H](CC(N)=O)NC(=O)C1CCCN1C(=O)[C@H](CCCCN)NC(=O)C1CCCN1C(=O)[C@@H](N)CCCN=C(N)N (stereo in doubt)
Activity [2]: 2.2 dose ratio | Activity [3]: 6 dose ratio | Activity [4]: 2.2 dose ratio | Activity [5]: 4 dose ratio

Compound: CSCCC(NC(=O)C(CC(C)C)NC(=O)[C@@H](Cc1c[nH]c2ccccc12)NC(=O)[C@H](Cc1ccccc1)NC(=O)[C@@H](Cc1c[nH]c2ccccc12)NC(=O)[C@H](CCC(N)=O)NC(=O)[C@H](CCC(N)=O)NC(=O)[C@@H]1CCCN1C(=O)[C@H](CCCCN)NC(=O)[C@H]1CCCN1C(=O)[C@@H](N)CCCNC(=N)N)C(N)=O (stereo in doubt)
pIC50 [10]: 5.40

Compound: CSCC[C@H](NC(=O)[C@H](CC(C)C)NC(=O)[C@@H](Cc1c[nH]c2ccccc12)NC(=O)[C@H](Cc1ccccc1)NC(=O)[C@@H](Cc1ccccc1)NC(=O)[C@H](CCCN=C(N)N)NC(=O)[C@H](CC(N)=O)NC(=O)C1CCCN1C(=O)[C@H](CCCCN)NC(=O)C1CCCN1C(=O)[C@@H](N)CCCN=C(N)N)C(=O)O (stereo in doubt)
Activity [2]: < 2 dose ratio | Activity [3]: < 2 dose ratio | Activity [4]: < 2 dose ratio | Activity [5]: < 2 dose ratio

Compound: CSCC[C@H](NC(=O)[C@H](CC(C)C)NC(=O)[C@@H](Cc1c[nH]c2ccccc12)NC(=O)[C@H](Cc1ccccc1)NC(=O)[C@@H](Cc1ccccc1)NC(=O)[C@H](CCCNC(=N)N)NC(=O)[C@H](CC(N)=O)NC(=O)[C@@H]1CCCN1C(=O)[C@H](CCCCNC(=O)OCc1ccccc1)NC(=O)[C@H]1CCCN1C(=O)[C@H](CCCNC(=N)N)NC(=O)OCc1ccccc1)C(N)=O
pIC50 [10]: 6.30

Compound: COC(=O)[C@@H](CCSC)NC(=O)[C@H](CC(C)C)SCCNC(=O)[C@H](Cc1ccccc1)NC(=O)[C@@H](Cc1ccccc1)NC(=O)[C@H](CCCN=C(N)N)NC(=O)[C@H](CC(N)=O)NC(=O)C1CCCN1C(=O)[C@H](CCCCNC(=O)OCc1ccccc1)NC(=O)C1CCCN1C(=O)[C@H](CCCN=C(N)N)NC(=O)OCc1ccccc1 (stereo in doubt)
Activity [2]: 54.5 dose ratio | Activity [3]: 20 dose ratio | Activity [4]: 18.5 dose ratio | Activity [5]: 68 dose ratio

Compound: COC(=O)[C@@H](CCSC)NC(=O)[C@H](CC(C)C)SCCNC(=O)[C@@H](Cc1ccccc1)NC(=O)[C@@H](Cc1ccccc1)NC(=O)[C@H](CCC(N)=O)NC(=O)[C@H](CCC(N)=O)NC(=O)[C@H]1CCCN1C(=O)[C@H](CCCCNC(=O)OCc1ccccc1)NC(=O)[C@H]1CCCN1C(=O)[C@H](CCCNC(=N)N)NC(=O)OCc1ccccc1
pIC50 [10]: 4.48

Compound: COC(=O)[C@@H](CCSC)NC(=O)[C@@H](CC(C)C)SCCNC(=O)[C@@H](Cc1ccccc1)NC(=O)[C@@H](Cc1ccccc1)NC(=O)[C@H](CCC(N)=O)NC(=O)[C@H](CCC(N)=O)NC(=O)[C@H]1CCCN1C(=O)[C@H](CCCCNC(=O)OCc1ccccc1)NC(=O)[C@H]1CCCN1C(=O)[C@H](CCCN=C(N)N)NC(=O)OCc1ccccc1
pIC50 [10]: 4.60

Compound: COC(=O)[C@H](CCSC)NC(=O)[C@H](CC(C)C)NC(=O)[C@@H](Cc1c[nH]c2ccccc12)NC(=O)[C@H](Cc1ccccc1)NC(=O)[C@@H](Cc1ccccc1)NC(=O)[C@H](CCCCN)NC(=O)[C@H](CC(N)=O)NC(=O)C1CCCN1C(=O)[C@H](CCCCN)NC(=O)C1CCCN1C(=O)[C@@H](N)CCCN=C(N)N (stereo in doubt)
Change in amplitude response [11]: 8% | Activity [2]: < 2 dose ratio | Activity [3]: < 2 dose ratio | Activity [4]: < 2 dose ratio | Activity [5]: < 2 dose ratio | Change in amplitude response [12]: 9% | Change in amplitude response [13]: -54%

Compound: COC(=O)[C@@H](CCSC)NC(=O)[C@@H](CC(C)C)NC(=O)CNC(=O)[C@@H](Cc1c[nH]c2ccccc12)NC(=O)[C@@H](Cc1c[nH]c2ccccc12)NC(=O)[C@H](CCC(N)=O)NC(=O)[C@H](CCC(N)=O)NC(=O)[C@@H]1CCCN1C(=O)[C@H](CCCCNC(=O)OCc1ccccc1)NC(=O)[C@@H]1CCCN1C(=O)[C@H](CCCN=C(N)N)NC(=O)OCc1ccccc1
Activity [2]: 34 dose ratio | Activity [3]: 17.2 dose ratio | Activity [4]: 15 dose ratio | Activity [5]: 37 dose ratio

Compound: COC(=O)[C@@H](CCSC)NC(=O)[C@H](CC(C)C)SCCNC(=O)[C@@H](Cc1ccccc1)NC(=O)[C@H](Cc1ccccc1)NC(=O)[C@H](CCC(N)=O)NC(=O)[C@H](CCC(N)=O)NC(=O)[C@H]1CCCN1C(=O)[C@H](CCCCNC(=O)OCc1ccccc1)NC(=O)[C@H]1CCCN1C(=O)[C@H](CCCN=C(N)N)NC(=O)OCc1ccccc1
Change in amplitude response [1]: -5% | Change in amplitude response [14]: 5% | Activity [2]: 21.6 dose ratio | Activity [3]: 15.2 dose ratio | Activity [4]: 4.5 dose ratio | Activity [5]: 49.3 dose ratio

Now from value to molecule:

Change in amplitude response [1]: -50% | Activity [2]: < 2 dose ratio | Activity [3]: < 2 dose ratio | Activity [4]: < 2 dose ratio | Activity [5]: < 2 dose ratio | Change in amplitude response [6]: 42% | Change in amplitude response [7]: -62% | Change in amplitude response [8]: -7% | Change in amplitude response [9]: -80%
Compound: COC(=O)[C@@H](CCSC)NC(=O)C(CC(C)C)SCCNC(=O)[C@H](Cc1ccccc1)NC(=O)[C@@H](Cc1ccccc1)NC(=O)[C@H](CCC(N)=O)NC(=O)[C@H](CCC(N)=O)NC(=O)C1CCCN1C(=O)OC(C)(C)C (stereo in doubt)

Activity [2]: < 2 dose ratio | Activity [3]: < 2 dose ratio | Activity [4]: < 2 dose ratio | Activity [5]: < 2 dose ratio
Compound: COC(=O)[C@@H](CCSC)NC(=O)[C@H](CC(C)C)N(C)C(=O)CN(C)C(=O)[C@H](Cc1ccccc1)NC(=O)[C@@H](Cc1ccccc1)NC(=O)[C@H](CCC(N)=O)NC(=O)[C@H](CCC(N)=O)NC(=O)C1CCCN1C(=O)OC(C)(C)C (stereo in doubt)

Activity [2]: 69 dose ratio | Activity [3]: 18.2 dose ratio | Activity [4]: 5.8 dose ratio | Activity [5]: 225 dose ratio
Compound: COC(=O)[C@@H](CCSC)NC(=O)[C@H](CC(C)C)SCCNC(=O)[C@H](Cc1ccccc1)NC(=O)[C@@H](Cc1ccccc1)NC(=O)[C@H](CCCN=C(N)N)NC(=O)[C@H](CC(N)=O)NC(=O)OCc1ccccc1

Activity [2]: 2.5 dose ratio | Activity [3]: 3.6 dose ratio | Activity [4]: 2.7 dose ratio | Activity [5]: 3.4 dose ratio
Compound: COC(=O)C(CCSC)NC(=O)[C@H](CC(C)C)SCCNC(=O)[C@@H](Cc1ccccc1)NC(=O)[C@@H](Cc1ccccc1)NC(=O)[C@H](CCC(N)=O)NC(=O)[C@H](CCC(N)=O)NC(=O)[C@H]1CCCN1C(=O)[C@H](CCCCN)NC(=O)[C@H]1CCCN1C(=O)[C@@H](N)CCCN=C(N)N (stereo in doubt)

Change in amplitude response [1]: -43% | Activity [2]: 3 dose ratio | Activity [3]: 2.3 dose ratio | Activity [4]: < 2 dose ratio | Activity [5]: 10 dose ratio | Change in amplitude response [6]: 40% | Change in amplitude response [7]: -54% | Change in amplitude response [8]: -28% | Change in amplitude response [9]: -74%
Compound: COC(=O)[C@@H](CCSC)NC(=O)[C@H](CC(C)C)SCCNC(=O)[C@H](Cc1ccccc1)NC(=O)[C@@H](Cc1ccccc1)NC(=O)[C@H](CCC(N)=O)NC(=O)[C@H](CCC(N)=O)NC(=O)C1CCCN1C(=O)OC(C)(C)C (stereo in doubt)

Activity [2]: 3.1 dose ratio | Activity [3]: < 2 dose ratio | Activity [4]: < 2 dose ratio | Activity [5]: 19 dose ratio
Compound: COC(=O)C(CCSC)NC(=O)[C@@H](CC(C)C)SCCNC(=O)[C@@H](Cc1ccccc1)NC(=O)[C@H](Cc1ccccc1)NC(=O)[C@H](CCC(N)=O)NC(=O)[C@H](CCC(N)=O)NC(=O)[C@H]1CCCN1C(=O)[C@H](CCCCN)NC(=O)[C@H]1CCCN1C(=O)[C@@H](N)CCCN=C(N)N (stereo in doubt)

Activity [2]: < 2 dose ratio | Activity [3]: < 2 dose ratio | Activity [4]: < 2 dose ratio | Activity [5]: 2.5 dose ratio
Compound: COC(=O)[C@@H](CCSC)NC(=O)[C@H](CC(C)C)N(C)C(=O)CN(C)C(=O)[C@H](Cc1ccccc1)NC(=O)[C@@H](Cc1ccccc1)NC(=O)[C@H](CCC(N)=O)NC(=O)[C@H](CCC(N)=O)NC(=O)C1CCCN1C(=O)[C@H](CCCCN)NC(=O)C1CCCN1C(=O)[C@@H](N)CCCN=C(N)N (stereo in doubt)
